The values that follow come from ChEMBL document CHEMBL5030548, “Blockade of GRTH/DDX25 Phosphorylation by Cyclic Peptides Provides an Avenue for Developing a Nonhormonal Male Contraceptive” (J Med Chem, 2021).

Molecules are shown by their SMILES. Calls of active or inactive are those of the source. The rule behind the calls is not given here. Where a SMILES comes first, the peptide text is derived from it. [ ]: non-standard residue; d: D form. The star is where a group is joined. FITC = O=C1OC2(c3ccc(O)cc3Oc3cc(O)ccc32)c2ccc(NC(=S)*)cc21; 2Nal = N[C@@H](Cc1ccc2ccccc2c1)C(=O)O; AEEA = NCCOCCOCC(=O)O

In general, inhibition refers to the change of the read-out against control, counted positive when it falls. A word on the IC50: it is the midpoint of a concentration-inhibition curve.

Data set [1] relates to COS-1. Briefly: Inhibition of GRTH phosphorylation (unknown origin) expressed in COS-1 cells assessed as reduction in pGRTH protein level at 5 to 100 uM measured after 16 hrs by western blot analysis. The settings on record: Homo sapiens, dose 5-100 µM. In kind it is cell-based. A digest of the protocol:
(§1)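 COS-1 cells stably expressing human GRTH-V5-His at ~90% confluence. Peptides dissolved in water and given at 5, 20, 60 or 100 μM for 16 h, or at 100 μM for 4, 8, 16 or 24 h. 30 μg protein per sample was blotted with a rabbit phospho-T239-specific GRTH antibody. 61 kDa pGRTH band normalized to β-actin; three independent experiments; ANOVA with Tukey test.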
(Immunoblotting shows a protein as a band on a membrane.)

Data set [2] is described as follows: Drug uptake in cytoplasm of African green monkey COS-1 cells assessed as compound accumulation in cytoplasm at 20 uM incubated for 4 hrs in presence of FITC-labelled peptide by DAPI staining based inverted phase contrast fluorescence microscope analysis. The class given is ADME, subcellular. The settings on record: chlorocebus aethiops, cos-1, 4 h. A digest of the protocol: (§2)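 Stable GRTH-expressing COS-1 cells grown overnight on coverslips, then given 20 μM FITC-tagged peptide for 4 h. After PBS wash they were fixed in 50% then 100% methanol, 1 min each, and mounted with DAPI. Green signal in cytoplasm and nucleus was viewed by inverted fluorescence microscopy.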

The species entered for data set [3] is Mus musculus. Briefly: Inhibition of GRTH phosphorylation in mouse seminiferous tubule of testis assessed as reduction in pGRTH protein level at 100 uM measured after 16 hrs by western blot analysis. The class given is tissue-based. A digest of the protocol: (§3)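 Seminiferous tubules from adult mice (90 days old) in medium 199, 4 h, then 100 μM peptide for 16 h. Lysates were blotted with phospho-specific GRTH antibody. pGRTH band normalized to β-actin and compared with untreated tubules; n = 3.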

Data set [4] in a line: Drug uptake in mouse seminiferous tubule of testis at 100 uM incubated for 16 hrs by immunofluorescence microscopic analysis. In kind it is ADME, tissue-based. The settings on record: in vitro. A digest of the protocol:
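Seminiferous tubules from decapsulated testes of 90-day-old mice were segmented and placed in medium 199. After 4 h, 100 μM FITC-tagged peptide was added for 16 h. Tubules were PBS-washed, mounted with antifade and imaged by fluorescence microscopy.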

Data set [5] can be described thus: Drug uptake in nucleus of African green monkey COS-1 cells assessed as compound accumulation in nucleus at 20 uM incubated for 4 hrs in presence of FITC-labelled peptide by DAPI staining based inverted phase contrast fluorescence microscope analysis. The class given is ADME, subcellular. The settings on record: chlorocebus aethiops, cos-1, 4 h. A digest of the protocol:
as §2

Data set [6] deals with COS-1. Briefly: Inhibition of GRTH phosphorylation (unknown origin) expressed in COS-1 cells assessed as reduction in pGRTH protein level at 100 uM measured after 24 hrs by western blot analysis. In kind it is cell-based. Particulars: Homo sapiens. The method in brief:
as §1

Data set [7] concerns COS-1. Briefly: Inhibition of PKA-induced GRTH phosphorylation (unknown origin) expressed in COS-1 cells at 100 uM stimulated with PKA for 24 hrs followed by peptide addition and incubated overnight by Western blot analysis. In kind it is cell-based. Particulars: Homo sapiens. A digest of the protocol: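 Stable GRTH COS-1 cells at 0.3 × 10^6/well were transfected with PKAα catalytic subunit plasmid (3 μg/well), or with empty plasmid, and grown 24 h. Peptide was then added at 100 μM overnight at 37 °C. pGRTH was detected by western blot with phospho-specific antibody (1:1000) and normalized to β-actin; three experiments.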

Data set [8] relates to COS-1. As to the kind of experiment: Inhibition of GRTH phosphorylation (unknown origin) expressed in COS-1 cells assessed as reduction in pGRTH protein level at 100 uM measured after 8 to 16 hrs by western blot analysis. In kind it is cell-based. Particulars: Homo sapiens, time 8-16 hrs. A digest of the protocol:
as §1

Data set [9] concerns COS-1. As to the kind of experiment: Inhibition of GRTH phosphorylation (unknown origin) expressed in COS-1 cells assessed as reduction in pGRTH protein level measured after 16 hrs by western blot analysis. Particulars: Homo sapiens. The class given is cell-based. The method in brief: as §1
For data set [10], the system named is COS-1. Briefly: Binding affinity to mCherry labelled GRTH (unknown origin) expressed in COS-1 cells assessed as increase in fluorescence intensity of donor peptide FITC in bleached region at 15 uM followed by acceptor photobleaching measured after 16 hrs by inverted microscope based live cell imaging analysis. The settings on record: Homo sapiens. A digest of the protocol:
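COS-1 cells carrying an mCherry-human GRTH fusion, in glass-bottom dishes, exposed to 15 μM FITC-labelled peptide for 16 h, then imaged live. mCherry was excited at 561 nm and FITC at 488 nm (emission 500–550 nm). ROIs were bleached in the acceptor channel at 514 nm, 100% power, 10 iterations. FRET efficiency E% = 100 × (FITC postbleach − FITC prebleach)/FITC postbleach.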

Data set [11] concerns COS-1. As to the kind of experiment: Binding affinity to GRTH (unknown origin) expressed in COS-1 cell lysate assessed as thermostabilization of protein at 40 uM incubated for 16 hrs followed by heating at 40 to 70 degree C for 3 mins by CETSA based western blot analysis. In kind it is subcellular. Particulars: Homo sapiens. A digest of the protocol:
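Lysate of COS-1 cells stably carrying human GRTH-V5-His, made with protease/phosphatase inhibitor and cleared by centrifugation, then diluted in lysis buffer. Peptide added to 40 μM and rotated 16 h at 4 °C. Aliquots were heated 3 min at 40–70 °C and cooled 3 min at room temperature, then spun. Soluble non-phospho GRTH was read by western blot; 40 °C sample served as reference; n = 3.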

In data set [12] the test system is COS-1. Briefly: Cytotoxicity against African green monkey COS-1 cell assessed as reduction in cell viability incubated for 24 hrs by CellTiter 96 non-radioactive cell proliferation assay. In kind it is cell-based. Particulars: Chlorocebus aethiops, COS-1, 24 h. A digest of the protocol: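 COS-1 cells stably expressing human GRTH, seeded at 0.01 × 10^6/well and left 16 h. Peptides at 10, 50, 100, 250 and 500 μM for 24 h at 37 °C with 5% CO2. Tetrazolium dye was then added for 4 h, reaction stopped, absorbance read at 570 nm. Viability taken as % of control OD; IC50 by linear regression of dose–response.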

The species entered for data set [13] is Mus musculus. Briefly: Inhibition of GRTH phosphorylation in mouse seminiferous tubule of testis assessed as reduction in pGRTH protein level at 100 uM measured after 16 hrs by western blot analysis relative to control. In kind it is tissue-based. The method in brief: as §3
In data set [14] the test system is COS-1. Briefly: Inhibition of GRTH phosphorylation (unknown origin) expressed in COS-1 cells assessed as reduction in pGRTH protein level at 100 uM measured after 16 to 24 hrs by western blot analysis. Particulars: Homo sapiens, time 16-24 hrs. In kind it is cell-based. The method in brief:
as §1

`N=C(N)NCCC[C@@H]1NC(=O)CNC(=O)CNC(=O)CNC(=O)COCCOCCNC(=O)[C@H](CCCCNC(=S)Nc2ccc3c(c2)C(=O)OC32c3ccc(O)cc3Oc3cc(O)ccc32)NC(=O)[C@H](CCCNC(=N)N)NC(=O)[C@H](CCCNC(=N)N)NC1=O` (cyclo([AEEA]GGGRRRK(FITC))): the inhibition entry with COS-1 [1] and in the data set filed under Mus musculus [3] was “inactive” throughout. The Drug uptake result in data set [2], in data set [4] and in data set [5] was “Active” in each case.
For `N=C(N)NCCC[C@@H]1NC(=O)CNC(=O)[C@H](Cc2ccc3ccccc3c2)NC(=O)[C@H](Cc2ccccc2)NC(=O)COCCOCCNC(=O)[C@H](CCCCNC(=S)Nc2ccc3c(c2)C(=O)OC32c3ccc(O)cc3Oc3cc(O)ccc32)NC(=O)[C@H](CCCNC(=N)N)NC(=O)[C@H](CCCNC(=N)N)NC1=O` (cyclo([2Nal]GRRRK(FITC)[AEEA]F)), the inhibition entry with COS-1 [6], in the data set on COS-1 [7] and in the data set with COS-1 [8] was “Active” throughout. The inhibition entry in the data set with COS-1 [9] was “Dose-Dependent Effect”. The Drug uptake result in data set [2], in data set [4] and in data set [5] was “Active” each time. Moreover, the result with COS-1 [10] and with COS-1 [11] was Active. Besides, the concentration for half-maximal inhibition (IC50) in the data set on COS-1 [12] is 312 µM.
In the case of `N=C(N)NCCC[C@@H]1NC(=O)CNC(=O)[C@H](Cc2ccc3ccccc3c2)NC(=O)[C@H](Cc2ccccc2)NC(=O)COCCOCCNC(=O)[C@@H](CCCCNC(=S)Nc2ccc3c(c2)C(=O)OC32c3ccc(O)cc3Oc3cc(O)ccc32)NC(=O)[C@H](CCCNC(=N)N)NC(=O)[C@H](CCCNC(=N)N)NC1=O` (cyclo([2Nal]GRRR[dK](FITC)[AEEA]F)), the inhibition result with COS-1 [6] was “inactive”. In addition, the inhibition entry with COS-1 [7] and in the data set on COS-1 [8] was “Active” each time. For the same compound, the inhibition result is “Dose-Dependent Effect” in the data set with COS-1 [9] and 60% in the data set filed under Mus musculus [13]. Further, the Drug uptake entry in [2], in data set [4] and in data set [5] was “Active” each time. For the same compound, the result in the data set with COS-1 [10] and in the data set on COS-1 [11] was Active. Besides, the IC50 with COS-1 [12] stood at 333 µM.
Consider `N=C(N)NCCC[C@@H]1NC(=O)CNC(=O)[C@H](Cc2ccc3ccccc3c2)NC(=O)[C@H](Cc2ccccc2)NC(=O)COCCOCCNC(=O)CNC(=O)[C@H](CCCNC(=N)N)NC(=O)[C@H](CCCNC(=N)N)NC1=O` (cyclo([2Nal]GRRRG[AEEA]F)), for which the inhibition result in the data set on COS-1 [6] and in the data set on COS-1 [14] was “Active” throughout. For the same compound, the inhibition entry with COS-1 [9] is “Dose-Dependent Effect”. In addition, in the data set on COS-1 [12], the IC50 turned out to be 392 µM.
For the compound `N=C(N)NCCC[C@H](NC(=O)CNC(=O)[C@H](Cc1ccc2ccccc2c1)NC(=O)[C@@H](N)Cc1ccccc1)C(=O)N[C@@H](CCCNC(=N)N)C(=O)N[C@@H](CCCNC(=N)N)C(=O)N[C@@H](CCCCNC(=S)Nc1ccc2c(c1)C(=O)OC21c2ccc(O)cc2Oc2cc(O)ccc21)C(=O)NCCOCCOCC(=O)O` (H-F[2Nal]GRRRK(FITC)[AEEA]-OH), the inhibition entry with COS-1 [1] and in the data set listed under Mus musculus [3] was “inactive” in each case. For the same compound, the Drug uptake entry in [2] is listed as “Not Active”; in data set [4], “Active”; in data set [5] it was “Not Active”.
Turning to `O=C(O)CC[C@@H]1NC(=O)CNC(=O)[C@H](Cc2ccc3ccccc3c2)NC(=O)[C@H](Cc2ccccc2)NC(=O)COCCOCCNC(=O)[C@H](CCCCNC(=S)Nc2ccc3c(c2)C(=O)OC32c3ccc(O)cc3Oc3cc(O)ccc32)NC(=O)[C@H](CCC(=O)O)NC(=O)[C@H](CCC(=O)O)NC1=O` (cyclo([2Nal]GEEEK(FITC)[AEEA]F)), the inhibition entry in the data set on COS-1 [7], in the data set with COS-1 [1] and in the data set filed under Mus musculus [3] was “inactive” throughout. Besides, the Drug uptake result in data set [2], in data set [4] and in data set [5] was “Active” throughout. Besides, the outcome in the data set on COS-1 [10] and in the data set with COS-1 [11] was inactive.
